Measurements reported in ChEMBL document CHEMBL2331220, “Benzimidazole clubbed with triazolo-thiadiazoles and triazolo-thiadiazines: new anticancer agents” (2013).

Assays:
Assay type in all cases: functional
NCI-H322M = test: Cytotoxicity against human NCI-H322M cells after 48 hrs by SRB assay
Procedure, shortened: (§1)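 NCI 60-line five-dose screen. Cells were preincubated 24 h at 37 °C under 5% CO2 and 100% humidity, and time-zero plates were TCA-fixed when compound was added. Five 10-fold concentrations (0.01–100) were tested for 48 h. Cells were fixed with cold TCA (final 10%, 60 min, 4 °C), stained with 0.4% SRB for 10 min, and read at 515 nm. GI50, TGI and LC50 came from growth-percentage formulas, with out-of-range values given as > or <.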

COLO 205 = test: Cytotoxicity against human COLO205 cells after 48 hrs by SRB assay; settings: COLO 205, 48 h; procedure, shortened: as §1
SF-268 = test: Cytotoxicity against human SF268 cells after 48 hrs by SRB assay; settings: SF-268, 48 h; procedure, shortened: as §1
LOX IMVI = test: Cytotoxicity against human LOXIMVI cells after 48 hrs by SRB assay; procedure, shortened: as §1
UACC-62 = test: Cytotoxicity against human UACC62 cells after 48 hrs by SRB assay; settings: UACC-62, 48 h
Procedure, shortened: (§2)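 NCI 60-line five-dose screen: cells plated, held 24 h at 37 °C, 5% CO₂ before treatment, with a TCA-fixed time-zero plate. Five final concentrations (0.01–100 µM, 10-fold dilutions) for 48 h. Cells fixed with cold TCA (10% final) and stained with 0.4% SRB in 1% acetic acid. Dye dissolved in 10 mM Tris and read at 515 nm. GI₅₀, TGI and LC₅₀ taken from percent-growth curves.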

OVCAR-3 = test: Cytotoxicity against human OVCAR3 cells after 48 hrs by SRB assay; settings: OVCAR-3, 48 h; procedure, shortened: as §1
A498 = test: Cytotoxicity against human A498 cells after 48 hrs by SRB assay; settings: A498, 48 h; procedure, shortened: as §1
OVCAR-8 = test: Cytotoxicity against human OVCAR8 cells after 48 hrs by SRB assay; settings: OVCAR-8, 48 h; procedure, shortened: as §1
HL-60(TB) = test: Cytotoxicity against human HL-60(TB) cells after 48 hrs by SRB assay; settings: HL-60, 48 h
Procedure, shortened: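 NCI five-dose screen: cells preincubated 24 h at 37 °C, 5% CO₂, with time-zero plates TCA-fixed. Five 10-fold dilutions (0.01–100) were added and cells incubated for 48 h, then fixed in 10% TCA for 60 min at 4 °C. Staining used 0.4% SRB in 1% acetic acid, solubilised in 10 mM Tris, with A515 read. GI₅₀, TGI and LC₅₀ were derived from Tz, control and test absorbances.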

ACHN = test: Cytotoxicity against human ACHN cells after 48 hrs by SRB assay; procedure, shortened: as §1
OVCAR-5 = test: Cytotoxicity against human OVCAR5 cells after 48 hrs by SRB assay; settings: OVCAR-5, 48 h; procedure, shortened: as §1
RXF 393 = test: Cytotoxicity against human RXF393 cells after 48 hrs by SRB assay; settings: RXF 393, 48 h; procedure, shortened: as §1
NCI-H226 = test: Cytotoxicity against human NCI-H226 cells after 48 hrs by SRB assay; settings: NCI-H226, 48 h; procedure, shortened: as §1
CCRF-CEM = test: Cytotoxicity against human CCRF-CEM cells after 48 hrs by SRB assay; procedure, shortened: as §1
SK-MEL-28 = test: Cytotoxicity against human SK-MEL-28 cells after 48 hrs by SRB assay; settings: SK-MEL-28, 48 h; procedure, shortened: as §1
NCI-H522 = test: Cytotoxicity against human NCI-H522 cells after 48 hrs by SRB assay; settings: NCI-H522, 48 h; procedure, shortened: as §1
SR = test: Cytotoxicity against human SR cells after 48 hrs by SRB assay; procedure, shortened: as §2
SN12C = test: Cytotoxicity against human SN12C cells after 48 hrs by SRB assay; procedure, shortened: as §2
[1] = read-out: LC50 (the source's name)
[2] = read-out: pLC50 (the source's name) (converted)

O=C(CCc1nnc2sc(-c3ccc(Cl)cc3Cl)nn12)c1nc2ccccc2[nH]1
GI50 (NCI-H322M; read-out: GI50): 1760 nM
CC50 (NCI-H322M; [1]): 7.94 µM
TGI (NCI-H322M; read-out: TGI): 3.74 µM
GI50 (NCI-H322M; read-out: pGI50 (converted)): 1780 nM
CC50 (NCI-H322M; [2]): 7.94 µM
TGI (NCI-H322M; read-out: pTGI (converted)): 3.72 µM
GI50 (COLO 205; read-out: GI50): 767 nM
CC50 (COLO 205; [1]): 5.5 µM
TGI (COLO 205; read-out: TGI): 2210 nM
GI50 (COLO 205; read-out: pGI50 (converted)): 759 nM
CC50 (COLO 205; [2]): 5.5 µM
TGI (COLO 205; read-out: pTGI (converted)): 2190 nM
GI50 (SF-268; read-out: GI50): 740 nM
CC50 (SF-268; [1]): 5.15 µM
TGI (SF-268; read-out: TGI): 2140 nM
GI50 (SF-268; read-out: pGI50 (converted)): 741 nM
CC50 (SF-268; [2]): 5.13 µM
TGI (SF-268; read-out: pTGI (converted)): 2140 nM
GI50 (LOX IMVI; read-out: GI50): 363 nM
TGI (LOX IMVI; read-out: TGI): 1590 nM
GI50 (LOX IMVI; read-out: pGI50 (converted)): 363 nM
TGI (LOX IMVI; read-out: pTGI (converted)): 1580 nM
GI50 (UACC-62; read-out: GI50): 1060 nM
LC50 (concentration giving 50% net cell kill) (UACC-62; read-out: LC50): 5.61 µM
TGI (UACC-62; read-out: TGI): 2440 nM
GI50 (UACC-62; read-out: pGI50 (converted)): 1070 nM
LC50 (concentration giving 50% net cell kill) (UACC-62; read-out: pLC50 (converted)): 5.62 µM
TGI (UACC-62; read-out: pTGI (converted)): 2450 nM
GI50 (OVCAR-3; read-out: GI50): 514 nM
LC50 (OVCAR-3; read-out: LC50): 4.6 µM
TGI (OVCAR-3; read-out: TGI): 1800 nM
GI50 (OVCAR-3; read-out: pGI50 (converted)): 513 nM
LC50 (OVCAR-3; read-out: pLC50 (converted)): 4.57 µM
TGI (OVCAR-3; read-out: pTGI (converted)): 1820 nM
GI50 (A498; read-out: GI50): 1100 nM
LC50 (concentration giving 50% net cell kill) (A498; read-out: LC50): 4.89 µM
TGI (A498; read-out: TGI): 2320 nM
GI50 (A498; read-out: pGI50 (converted)): 1100 nM
LC50 (concentration giving 50% net cell kill) (A498; read-out: pLC50 (converted)): 4.9 µM
TGI (A498; read-out: pTGI (converted)): 2340 nM
GI50 (OVCAR-8; read-out: GI50): 2580 nM
LC50 (lethal concentration 50%) (OVCAR-8; read-out: LC50): > 100 µM
TGI (OVCAR-8; read-out: TGI): > 100 µM
GI50 (OVCAR-8; read-out: pGI50 (converted)): 2570 nM
LC50 (lethal concentration 50%) (OVCAR-8; read-out: pLC50 (converted)): > 100 µM
TGI (OVCAR-8; read-out: pTGI): > 100 µM
GI50 (HL-60(TB); read-out: GI50): 862 nM
CC50 (HL-60(TB); [1]): > 100 µM
TGI (HL-60(TB); read-out: TGI): 5.93 µM
GI50 (HL-60(TB); read-out: pGI50 (converted)): 871 nM
CC50 (HL-60(TB); [2]): > 100 µM
TGI (HL-60(TB); read-out: pTGI (converted)): 5.89 µM
GI50 (ACHN; read-out: GI50): 339 nM
LC50 (50% lethal concentration) (ACHN; read-out: LC50): 4.67 µM
TGI (ACHN; read-out: TGI): 1350 nM
GI50 (ACHN; read-out: pGI50 (converted)): 339 nM
LC50 (50% lethal concentration) (ACHN; read-out: pLC50 (converted)): 4.68 µM
TGI (ACHN; read-out: pTGI (converted)): 1350 nM
GI50 (OVCAR-5; read-out: GI50): 1880 nM
CC50 (OVCAR-5; [1]): 8.39 µM
TGI (OVCAR-5; read-out: TGI): 3.98 µM
GI50 (OVCAR-5; read-out: pGI50 (converted)): 1910 nM
CC50 (OVCAR-5; [2]): 8.32 µM
TGI (OVCAR-5; read-out: pTGI (converted)): 3.98 µM
GI50 (RXF 393; read-out: GI50): 674 nM
CC50 (RXF 393; [1]): 4.55 µM
TGI (RXF 393; read-out: TGI): 1990 nM
GI50 (RXF 393; read-out: pGI50 (converted)): 676 nM
CC50 (RXF 393; [2]): 4.57 µM
TGI (RXF 393; read-out: pTGI (converted)): 2000 nM
GI50 (NCI-H226; read-out: GI50): 244 nM
CC50 (NCI-H226; [1]): 2590 nM
TGI (NCI-H226; read-out: TGI): 696 nM
GI50 (NCI-H226; read-out: pGI50 (converted)): 245 nM
CC50 (NCI-H226; [2]): 2570 nM
TGI (NCI-H226; read-out: pTGI (converted)): 692 nM
GI50 (CCRF-CEM; read-out: GI50): 265 nM
CC50 (CCRF-CEM; [1]): > 100 µM
TGI (CCRF-CEM; read-out: TGI): 974 nM
GI50 (CCRF-CEM; read-out: pGI50 (converted)): 263 nM
CC50 (CCRF-CEM; [2]): > 100 µM
TGI (CCRF-CEM; read-out: pTGI (converted)): 977 nM
GI50 (SK-MEL-28; read-out: GI50): 474 nM
CC50 (SK-MEL-28; [1]): 4.24 µM
TGI (SK-MEL-28; read-out: TGI): 1670 nM
GI50 (SK-MEL-28; read-out: pGI50 (converted)): 479 nM
CC50 (SK-MEL-28; [2]): 4.27 µM
TGI (SK-MEL-28; read-out: pTGI (converted)): 1660 nM
GI50 (NCI-H522; read-out: GI50): 1280 nM
CC50 (NCI-H522; [1]): 6.82 µM
TGI (NCI-H522; read-out: TGI): 2960 nM
GI50 (NCI-H522; read-out: pGI50 (converted)): 1290 nM
CC50 (NCI-H522; [2]): 6.76 µM
TGI (NCI-H522; read-out: pTGI (converted)): 2950 nM
GI50 (SR; read-out: GI50): 333 nM
CC50 (SR; [1]): > 100 µM
TGI (SR; read-out: TGI): > 100 µM
GI50 (SR; read-out: pGI50 (converted)): 331 nM
CC50 (SR; [2]): > 100 µM
TGI (SR; read-out: pTGI): > 100 µM
GI50 (SN12C; read-out: GI50): 1230 nM
TGI (SN12C; read-out: TGI): 3.1 µM
GI50 (SN12C; read-out: pGI50 (converted)): 1230 nM
TGI (SN12C; read-out: pTGI (converted)): 3.09 µM
